Most compounds without a hit are left out; they make up all but 8.8% or so of the library.
M1 ag: M1 muscarinic receptor agonism; 3% of 64,000 active; B-score at 10 µM; CHO-M1 cells, Fluo-4 calcium fluorescence, agonist mode; stronger effect = higher value; AID 626;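 active means fluorescence rise, raw or as B-score row- and column-corrected plate score, outside the 99.7% band of its plate's samples, either direction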
SF1 activator: SF-1 (human) activation | Q13285 | CHO-K1 Gal4-SF-1 LBD luciferase reporter; % increase over DMSO SF-1-specific signal | AID 522 | 1.9% of 65,000 active | activation, % at 10 µM;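 active means activation above the mean activation of all tested compounds plus 3 SD, cut at about 50% in these data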
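Material: CHO-K1 cells with Gal4–hSF-1 LBD chimera plus Gal4-driven luciferase / Input: 4,000 CHO-K1 cells per well / Incubation: compound exposure 20 h at 37 °C / Signal: luminescence read 15 min after SteadyLite luciferase reagent, after room-temperature equilibration / Read-out: percent activation versus DMSO / Benchmarks: DMSO negative control and −SF1 background wells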
S1P1 ag pot: S1P1 (human) agonism or agonism potentiation; activation, % at 9.5 µM; P21453; 0.57% of 56,000 active; S1P1 CRE-bla cells, forskolin, beta-lactamase FRET, potentiator mode; S1P1 agonist co-added at EC20, 2 nM; 100% = saturating reference agonist, 0% = basal; AID 449;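 active means activation above a cutoff set at the mean activation of all tested compounds plus 3 SD, cut at about 54% in these data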;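 further: forskolin at 4 µM as EC80 and the EC20 agonist is SEW2871; 100% = SEW2871 at its EC100 plus forskolin at EC80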
Target sequence (P21453 whole entry, looked up): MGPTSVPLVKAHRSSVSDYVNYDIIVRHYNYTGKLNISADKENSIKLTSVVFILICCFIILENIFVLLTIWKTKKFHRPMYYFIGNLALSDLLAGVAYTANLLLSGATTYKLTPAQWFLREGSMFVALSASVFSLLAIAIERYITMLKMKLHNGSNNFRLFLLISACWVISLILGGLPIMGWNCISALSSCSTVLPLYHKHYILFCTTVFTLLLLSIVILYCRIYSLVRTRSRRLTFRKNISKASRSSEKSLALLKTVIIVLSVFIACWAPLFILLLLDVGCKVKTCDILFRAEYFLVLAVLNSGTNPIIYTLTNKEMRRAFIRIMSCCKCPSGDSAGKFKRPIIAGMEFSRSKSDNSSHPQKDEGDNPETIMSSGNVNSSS
RORA act: RORA (human) activation. 1.5% of 65,000 active. AID 560. CHO-K1 Gal4-RORA LBD luciferase reporter, luminescence; percent increase over mock-subtracted basal signal. activation, % at 10 µM;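 active means activation above the mean of all tested compounds plus 3 SD, cut at about 49% in these data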;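 further: 0% = DMSO-treated RORA cells and 100% = added signal equal to DMSO minus mock-transfected cells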
M1 antag: antagonists of rat M1 muscarinic receptor. 3.4% of 64,000 active. CHO-M1 cells, Fluo-4 calcium, ACh EC80 antagonist mode; stronger effect = lower value. B-score at 10 µM;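 active means calcium fluorescence response, raw or row-and-column corrected B-score, differing from the plate sample mean either way at a set confidence level, mostly lower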
S1P3 agonist: agonists of human S1P3 receptor; Q99500; S1P3 NFAT-BLA reporter cells, agonism, FRET ratio; relative to 1 µM S1P, basal subtracted; activation, % at 4.5 µM; 0.1% of 60,000 active;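 active means activation above the screen-wide mean plus 3 SD, cut at about 4.5% in these data, passing the limit was not always enough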
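material = human S1P3 NFAT-BLA reporter CHO cells | schedule = 4 h compound at 37 °C, 2 h substrate at RT | measured by = fluorescent BLA substrate, ex 405 nm, em 460/535 nm ratio | controls = 1 µM S1P reference | replication = primary once, confirmation triplicate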
Active calls of the source: *.

Results for CNC(=O)c1nnn(Cc2ccccc2)c1NC(=O)C(F)(F)F ?
M1 ag: -1.5; SF1 activator: 8; S1P1 ag pot: 6; RORA act: 0; M1 antag: 0.37; S1P3 agonist: -1

How did Cn1c(CSc2nc3ccccc3s2)n[nH]c1=S do in these assays?
M1 ag: -0.17; SF1 activator: 6; RORA act: -7; M1 antag: 0.31; S1P3 agonist: 0

Results for Cc1ccsc1C(=O)OCC(=O)Nc1sccc1C(N)=O ?
M1 ag: 1.3; SF1 activator: 74*; S1P1 ag pot: -13; RORA act: 42; M1 antag: -0.021; S1P3 agonist: 0

Results for COc1ccc(C2CC(=O)C(C=NCCN3CCN(C(C)=O)CC3)=C(O)C2)cc1OC (stereo not given) ?
M1 ag: 0.2; SF1 activator: -16; S1P1 ag pot: -8; RORA act: -19; M1 antag: -0.22; S1P3 agonist: -1

How did Cc1cc(C)n(-c2ccc(C(=O)Nc3nc4ccccc4s3)cc2)n1 do in these assays?
M1 ag: -0.51; SF1 activator: 26; S1P1 ag pot: 15; RORA act: 49*; M1 antag: -0.29; S1P3 agonist: 0

Results for CCN(CC)c1ccc(C(=O)n2cnc3ccccc32)cc1 ?
M1 ag: -0.37; SF1 activator: 64*; S1P1 ag pot: 33; RORA act: 39; M1 antag: -0.87; S1P3 agonist: -1

Results for Fc1ccccc1OCCSc1nnnn1-c1ccccc1 ?
SF1 activator: 46; S1P1 ag pot: -22; RORA act: 43; S1P3 agonist: 3

What do the screens show for `CN1CCN(CCCNC(=O)c2cn(C3CCCCC3)c(=O)c3c2c2ccccc2n3C)CC1`?
M1 ag: -0.44; SF1 activator: -10; RORA act: 2; M1 antag: 0.36

What do the screens show for `CC(C)C[C@H](N)c1nnc(S(=O)(=O)Cc2ccc(F)cc2)o1`?
M1 ag: -0.42; SF1 activator: 1; S1P1 ag pot: 5; RORA act: 6; M1 antag: 0.4; S1P3 agonist: -2

How did NC(=O)C1CCN(CCCNC2CC(=O)N(Cc3ccc(N4CCCC4=O)cc3)C2=O)CC1 (stereo not given) do in these assays?
M1 ag: 4.2*; SF1 activator: -9; S1P1 ag pot: -26; RORA act: 8; M1 antag: 0.075; S1P3 agonist: -1

What do the screens show for `N#Cc1c(NC(=O)c2ccc(Br)o2)n(-c2ccccc2)c2nc3ccccc3nc12`?
M1 ag: 42*; SF1 activator: 3; S1P1 ag pot: -22; RORA act: -16; M1 antag: -0.75; S1P3 agonist: 2

What do the screens show for `Cc1cc(C)n(-c2nc(NCc3cccnc3)c3c4c(sc3n2)COC(C)(C)C4)n1`?
M1 ag: 1.1; SF1 activator: -1; S1P1 ag pot: -86; RORA act: -3; M1 antag: -0.75; S1P3 agonist: 13*

Results for OC1CCN(Cc2cccc(Oc3ccccc3)c2)CC1 ?
SF1 activator: -4; S1P1 ag pot: -26; RORA act: 9; S1P3 agonist: 0

How did CCOC(=O)CC(=O)CSc1nnc2c(n1)[nH]c1ccccc12 do in these assays?
M1 ag: -1.2; SF1 activator: 53*; S1P1 ag pot: -18; RORA act: 45; M1 antag: -0.53; S1P3 agonist: -1

Results for Cc1nnc(Nc2ccc3c(c2)OCO3)c2ccccc12 ?
M1 ag: -0.031; SF1 activator: 23; RORA act: 25; M1 antag: -0.19; S1P3 agonist: -1

Results for O=c1c2ccc(-c3nnc4n3-c3ccccc3SC4)cc2nc2n1CCCCC2 ?
M1 ag: -0.22; SF1 activator: 8; S1P1 ag pot: 3; RORA act: 9; M1 antag: 0.51; S1P3 agonist: -2

What do the screens show for `COc1cccc(-c2cc(C(=O)N3CCCCC3C)no2)c1` (stereo not given)?
M1 ag: -0.11; SF1 activator: 86*; S1P1 ag pot: 51; RORA act: 50*; M1 antag: 0.89; S1P3 agonist: -1

What do the screens show for `Cc1cc(C(=O)OCC(=O)N2CCc3ccccc32)c(C)o1`?
M1 ag: -0.59; SF1 activator: 54*; S1P1 ag pot: -22; RORA act: -2; M1 antag: -0.15; S1P3 agonist: 0

What do the screens show for `c1ccc2c(c1)oc1c(Nc3ccc4c(c3)OCO4)ncnc12`?
M1 ag: 0.5; SF1 activator: 92*; S1P1 ag pot: 1; RORA act: 83*; M1 antag: 0.19; S1P3 agonist: -1

How did CC(C)(C)C1CCc2c(sc(NC(=O)c3cc(C4CC4)on3)c2C#N)C1 (stereo not given) do in these assays?
M1 ag: 0.99; SF1 activator: -9; S1P1 ag pot: 0; RORA act: 14; M1 antag: -0.037; S1P3 agonist: -1

How did O=C(Nc1ccc(S(=O)(=O)N2CCOCC2)cc1)c1ccc(Cl)cc1 do in these assays?
M1 ag: -0.43; SF1 activator: -1; S1P1 ag pot: 23; RORA act: 9; M1 antag: -0.55; S1P3 agonist: -2

What do the screens show for `CCc1ccccc1NC(=O)c1cc(C2CC2)on1`?
M1 ag: -0.0049; SF1 activator: 8; S1P1 ag pot: 16; RORA act: -8; M1 antag: -0.25; S1P3 agonist: -1

Results for CCNc1nc(Oc2ccc(C(=O)OC)cc2)nc(N(C)C)n1 ?
M1 ag: -0.59; SF1 activator: -22; S1P1 ag pot: -29; RORA act: 4; M1 antag: -0.022; S1P3 agonist: -1

Results for COc1ccc(CNc2ccc(C(=O)O)cc2)cc1 ?
M1 ag: 0.63; SF1 activator: 78*; S1P1 ag pot: -4; RORA act: 13; M1 antag: -0.029; S1P3 agonist: 0

What do the screens show for `CCCCOc1ccc(-c2nnn(C(C)(C)C(=O)OC)n2)cc1`?
M1 ag: 0.3; SF1 activator: 34; S1P1 ag pot: 1; RORA act: 23; M1 antag: 1.5*; S1P3 agonist: 0

How did CC(=O)Nc1ccc(Nc2ncnc3c2cnn3-c2cccc(C)c2)cc1 do in these assays?
M1 ag: -0.64; SF1 activator: 24; S1P1 ag pot: -36; RORA act: 66*; M1 antag: 0.071; S1P3 agonist: 0

Results for CCCCCc1c(C)nc(N2CCc3ccccc32)[nH]c1=O ?
M1 ag: -0.75; SF1 activator: 1; S1P1 ag pot: 3; RORA act: 5; M1 antag: 1.5*; S1P3 agonist: -2

How did CCCCn1c(SCc2nnc(-c3ccccc3)o2)nc2c1c(=O)n(C)c(=O)n2C do in these assays?
M1 ag: 3*; SF1 activator: -6; S1P1 ag pot: -14; RORA act: -6; M1 antag: -0.32; S1P3 agonist: 0

How did O=C(c1cccc(F)c1)N1CCc2ccccc21 do in these assays?
M1 ag: 1.4; M1 antag: 0.53

Assay outcomes: PubChem, several laboratories
